MEKK2 WT-MEK5: raises or lowers MEK5 binding to wildtype human MEKK2 PB1 domain; binding response (% of control), % at 10 µM; bead flow cytometry, Alexa488-MEK5 binding to MEKK2 WT; actives lie on both sides; Q9Y2U5; 1.1% of 290,000 active; in the data active = binding response below about 67% or above about 130%
B2AR ag: agonists of human beta-2 adrenergic receptor inducing internalization. response, % (test concentration not listed). AID 504454. 0.43% of 340,000 active. Am2.2-beta2AR cells, FAP receptor internalization, flow cytometry. P07550;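 active = response above a set limit, near 3 SD of response in nonfluorescent compounds, cut at about 42% in these data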
Target sequence (P07550 whole entry, looked up): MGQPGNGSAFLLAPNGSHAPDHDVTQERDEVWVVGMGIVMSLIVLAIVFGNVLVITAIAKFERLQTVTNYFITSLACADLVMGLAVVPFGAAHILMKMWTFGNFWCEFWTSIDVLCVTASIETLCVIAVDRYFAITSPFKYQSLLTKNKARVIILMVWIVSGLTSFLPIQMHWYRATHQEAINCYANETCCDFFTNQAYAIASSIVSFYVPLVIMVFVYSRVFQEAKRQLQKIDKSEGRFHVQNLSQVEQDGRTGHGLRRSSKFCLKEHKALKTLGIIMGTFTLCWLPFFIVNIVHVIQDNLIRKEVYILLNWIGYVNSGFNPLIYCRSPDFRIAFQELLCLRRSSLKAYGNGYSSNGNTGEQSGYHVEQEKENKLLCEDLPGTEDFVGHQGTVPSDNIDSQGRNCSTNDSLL
MEKK2 mut-MEK5: signal of MEK5 binding to mutant human MEKK2 PB1 domain; bead flow cytometry, Alexa488-MEK5 binding to MEKK2 mutant; percent response, % at 10 µM; 0.35% of 290,000 active; AID 1530; in the data active = percent response above about 24%, passing the limit was not always enough
ATG4B inh: inhibitors of human ATG4B cysteine protease; Q9Y4P1; ATG4B cleavage of LC3-PLA2, NBD-HPC fluorescence, 1 h; inhibition, % at 8.33 µM; 0.51% of 340,000 active; in the data active = inhibition above about 40%
Dynein transport: dynein cargo transport inhibition; AID 1381; 0.47% of 220,000 active; z-score, hits read low; 3617.4 mouse cells, GR-EGFP nuclear translocation imaging; test concentration mostly 20 µM; stimulated with dexamethasone, 1 µM; hits give low values;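 active = plate z-score of nuclear minus cytoplasmic receptor signal below a set negative limit, without overly bright fluorescence or cell loss, cut at about -3.5 in these data, passing the limit was not always enough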;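 note: z-score of nuclear minus cytoplasmic ring GR-EGFP intensity difference per well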
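Also added: dexamethasone, 1.0 µM final. Medium: tet-free, stripped-serum medium. Detection: fixed, Hoechst-stained cells imaged at 10x for EGFP. Read-out: nuclear-to-cytoplasmic GR-EGFP distribution per well. Times: induction 48 h, compound 1 h, agonist 30 min.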
MEKK3 PB1 HTS: MEKK3-MEK5 PB1 interaction, increase or decrease | bead-based flow cytometry, Alexa488-MEK5 binding to MEKK3; actives lie on both sides; 0 = blocked by unlabeled MEK5, 100 = vehicle | binding response (% of control), % at 10 µM | 1.4% of 290,000 active | AID 1529;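 active = binding response more than 3 SD above or below the average of its plate-row segment, actives on both sides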;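 note: Alexa488 bead fluorescence after subtracting the streptavidin-only scavenger bead signal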
MEKK2wt confirm: raises or lowers MEK5 binding to wildtype human MEKK2, retest; bead flow cytometry, Alexa488-MEK5 binding to MEKK2 WT; actives lie on both sides; 2.4% of 5,900 active; binding response (% of control), % at 10 µM; shares compounds with MEKK3 PB1 HTS; in the data active = binding response below about 16% or above about 210%; inactive = in between
MEKK2mut confirm: signal of MEK5 binding to mutant human MEKK2, retest. bead flow cytometry, Alexa488-MEK5 binding to MEKK2 mutant. 2% of 5,900 active. shares compounds with MEKK3 PB1 HTS. percent response, % at 10 µM; in the data active = percent response mostly above about 71%, no sharp cut-off; inactive = mostly below about 38%;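 note: higher means compound restores mutant binding toward wildtype level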
MEKK3 confirm: MEKK3-MEK5 PB1 inhibition, single concentration confirmation | 1.8% of 5,900 active | binding response (% of control), % at 10 µM | AID 1894 | shares compounds with MEKK3 PB1 HTS | bead flow cytometry, Alexa488-MEK5 binding to MEKK3; hits give low values;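 active = binding response below 72% of control, or above a set upper limit, though filed actives all read lower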;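 note: 100% = DMSO only wells and 0% = binding blocked by excess unlabeled MEK5; lower values mean stronger disruption of MEK5 binding to MEKK3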
An asterisk follows results filed as active; . = not tested or not shown; [ ] = remark or other dose. Sampled rows, rich in hits. Any-hit rate of the full collection: about 2.9%.

SMILES	MEKK2 WT-MEK5	B2AR ag	MEKK2 mut-MEK5	ATG4B inh	Dynein transport	MEKK3 PB1 HTS	MEKK2wt confirm	MEKK2mut confirm	MEKK3 confirm
CCc1noc(C)c1C(=O)Nc1nc(-c2ccccc2)c(C(C)=O)s1	.	-1	.	-1	.	.	.	.	.
C#CCOCCOCCOCCNc1nc(N2CCN(C(=O)C(Cc3cc4ccccc4[nH]3)n3cc(C(N)C(C)CC)nn3)CC2)nc(N2CCN(C(=O)C(Cc3cc4ccccc4[nH]3)n3cc(C(N)C(C)CC)nn3)CC2)n1 (stereo unspecified)	254*	28	105*	-5	-0.046	110	254*	107*	111
Cc1ccc(SC[C@H](CC(C)C)N2CCN(C)CCC2=O)cc1	101	-5	4	-5	-0.32	109	.	.	.
O=C(c1ccc(Cl)nc1)N1CCc2ccccc2C1	21*[inhibitor]	-3	-46	-4	-0.63	14*[inhibitor]	98	0	102
COC(=O)c1cc(-c2cccs2)nn1-c1ccccc1	87	0	-7	-1	-0.49	99	.	.	.
O=c1oc2cc(O[C@@H]3OC[C@@H](O)[C@H](O)[C@H]3O)ccc2c2ccccc12	104	-11	6	-1	.	103	.	.	.
FC(F)(F)c1nnc2ccc(Cl)nn12	100	4	1	0	-0.26	103	.	.	.
CCCC(=O)OC1CC(C)N(C(=O)c2ccccc2)c2ccc(C)cc21 (stereo unspecified)	21*[inhibitor]	12	-40	3	-0.25	12*[inhibitor]	99	-1	100
CCOC(=O)c1sc(/N=C/c2c(C)[nH]n(-c3ccccc3)c2=O)c(C#N)c1C	.	.	.	.	-0.45	.	.	.	.
C(=C\c1ccc2ccccc2n1)/c1ccccc1	34*[inhibitor]	-1	-12	-5	0.079	40*[inhibitor]	100	-3	94
CC(C)C(C(=O)Nc1ccc(N2CCOCC2)cc1)N1C(=O)c2ccccc2C1=O (stereo unspecified)	-2.0*[inhibitor]	-1	-25	-11	0.99	2.0*[inhibitor]	107	7	103
O=C(CCCCn1c(=O)c2ccccc2n(Cc2ccccc2)c1=O)NC1CCN(Cc2ccccc2)CC1	32*[inhibitor]	12	-20	-3	0.75	22*[inhibitor]	105	2	101
COc1ccc(S(=O)(=O)NCc2ccc3c(c2)cc(C)n3C)cc1	85	0	1	-16	0.52	93	.	.	.
C(=Cc1c[nH]c2ccccc12)c1ccc2ccccc2n1	.	-289	.	-1	.	.	.	.	.
O=c1c2c3c(sc2nc2n1CCCC2)CCC3	80	-3	-13	-5	1.2	72*[inhibitor]	99	-6	100
Cc1ccc(C(=O)NNC(=O)C2CCN(C(=O)OC(C)(C)C)CC2)cc1	102	-3	2	2	.	103	.	.	.
Cc1cccc(NC(=O)COC(=O)c2cc(C)oc2C)c1	114	1	4	-14	-0.31	129*	105	2	103
Clc1ccc(-c2csc(N/N=C/c3ccc4c(c3)OCO4)n2)cc1	107	-3	1	-5	0.75	136*	100	-4	102
CC1(C)CC(C)(O)N(Cc2ccccc2)C(=S)N1 (stereo unspecified)	112	-2	1	13	-0.59	133*	101	2	101
CCc1ccccc1N(CC(=O)NC1CCCC1)C(=O)CNC(=O)c1cccs1	100	-7	4	0	.	101	.	.	.
C=CCn1cc(C(=O)N2CCN(c3ccccc3)CC2)c(=O)c2cc(S(=O)(=O)N3CCCC3)ccc21	102	-2	1	3	.	103	.	.	.
O=[N+]([O-])c1ccc2sc(SCc3nc4ccccn4c3Br)nc2c1	104	.	0	.	-0.25	138*	102	-2	102
CCn1c(CC(=O)Nc2ccc(Cl)c(Cl)c2)nnc1SCc1ccc(C)cc1	107	-5	11	-2	-0.6	97	.	.	.
CCN(c1ccccc1)S(=O)(=O)c1ccc(Cl)c(NC(=O)CSc2nncs2)c1	101	1	9	-7	3.3	99	.	.	.
CCCCNC(=S)Nc1ccc(C(F)(F)F)cc1	90	-5	-3	10	-0.96	75*[inhibitor]	101	1	100
SMILES	MEKK2 WT-MEK5	B2AR ag	MEKK2 mut-MEK5	ATG4B inh	Dynein transport	MEKK3 PB1 HTS	MEKK2wt confirm	MEKK2mut confirm	MEKK3 confirm
CC(=O)Nc1ccc(NC(=O)C2CCCN2C(=O)Nc2ccc(F)c([N+](=O)[O-])c2)cc1 (stereo unspecified)	96	-1	33	7	-0.021	84	.	.	.
OCCNCc1cc(Br)ccc1OCc1ccccc1	59	2	9	3	-1.1	105	.	.	.
CCn1c(=O)c2sccc2n(Cc2cccc(C)c2)c1=O	99	-5	3	1	.	100	.	.	.
COc1cccc(-c2nc(CS(=O)(=O)CC(=O)N3CCN(C)CC3)c(C)o2)c1	108	-4	9	2	2.5	102	.	.	.
CCOc1ccc(-n2c(=O)c3sccc3n(CC(=O)NCC3CCCO3)c2=O)cc1 (stereo unspecified)	95	2	-2	-14	.	100	.	.	.
Cc1cccc(C(=O)N2CCC(Cc3ccccc3)CC2)c1[N+](=O)[O-]	94	7	-1	-4	-0.097	97	.	.	.
Cc1noc(NS(=O)(=O)c2ccc(NC(=O)c3ccccc3NS(=O)(=O)c3ccc(F)c(F)c3)cc2)c1C	.	-6	.	-2	.	.	.	.	.
COc1ccc(OC)c(CCNC(=O)C2CCN(c3ncnc4c3nc3n4CCCCC3)CC2)c1	98	6	4	5	.	98	.	.	.
O=C1CC(N2CCN(c3ncccn3)CC2)C(=O)N1CCc1ccccc1 (stereo unspecified)	105	10	6	-5	-0.07	105	.	.	.
CCN(CC)CCC(c1ccc(N(C)C)cc1)c1c(OC)cc(OC)c2ccc(=O)oc12 (stereo unspecified)	117	0	7	0	-0.71	87	.	.	.
CC(=O)c1cccc(NC(=S)NC(=O)c2ccc(C)cc2Cl)c1	100	-2	-6	1	0.3	108	.	.	.
CC(c1ccccc1)N1CCn2c(nc3cc(NC(=O)c4cccs4)ccc32)C1 (stereo unspecified)	35*[inhibitor]	6	-33	7	-0.29	19*[inhibitor]	101	7	101
CCOC(=O)C1(CC2CCCCO2)CCN(Cc2ccc(OC)cc2F)CC1 (stereo unspecified)	104	-3	10	-8	-0.13	102	.	.	.
O=C(CSc1nc2cc(Cl)ccc2s1)NC(=O)NCc1ccco1	85	5	-11	-4	-0.78	81*[inhibitor]	99	-1	100
CN(C)S(=O)(=O)N1CCN(CC(O)COc2ccc3cc(Br)ccc3c2)CC1 (stereo unspecified)	134*	5	19	-8	0.018	107	151	27	112

Screening results (PubChem)
